Assays:
[1] = tested on: Human immunodeficiency virus 1; assay: Antiviral activity against wild type HIV-1 IIIB infected in human MT4 cells […]; type: functional, organism-based; conditions: Human immunodeficiency virus 1, IIIB
[2] = Cytotoxicity against human MT4 cells by MTT assay; type: toxicity, cell-based
[3] = Selectivity index, ratio of CC50 for cytotoxicity against human MT4 cells to EC50 for antiviral activity against wild type HIV-1 IIIB infected in human MT4 cells; type: toxicity, cell-based; conditions: read-out: Ratio CC50/EC50
In short: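 Selectivity index calculated as CC50/EC50 ratio, both values from MTT viability readout in MT-4 cells, antiviral arm using wild-type HIV-1 IIIB.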

[4] = tested on: Human immunodeficiency virus 1; assay: Antiviral activity against HIV-1 harboring L100I mutant infected in human MT4 cells […]; type: functional, organism-based; conditions: Human immunodeficiency virus 1, MT4
[5] = tested on: Human immunodeficiency virus 1; assay: Antiviral activity against HIV-1 harboring K103N mutant infected in human MT4 cells […]; type: functional, organism-based; conditions: Human immunodeficiency virus 1, MT4
[6] = tested on: Human immunodeficiency virus 1; assay: Antiviral activity against HIV-1 harboring Y181C mutant infected in human MT4 cells […]; type: functional, organism-based; conditions: Human immunodeficiency virus 1, MT4
[7] = tested on: Human immunodeficiency virus 1; assay: Antiviral activity against HIV-1 harboring E138K mutant infected in human MT4 cells […]; type: functional, organism-based; conditions: Human immunodeficiency virus 1, MT4
[8] = biological target: Human immunodeficiency virus type 1 reverse transcriptase (Human immunodeficiency virus 1, UniProt Q72547); assay: Inhibition of wild type HIV-1 Reverse transcriptase
[9] = tested on: Human immunodeficiency virus 1; assay: Antiviral activity against HIV-1 harboring Y188L mutant infected in human MT4 cells assessed as inhibition of virus-induced cytopathic effect by MTT assay; conditions: Human immunodeficiency virus 1, MT4
[10] = biological target: Human immunodeficiency virus type 1 reverse transcriptase (Human immunodeficiency virus 1) (UniProt Q72547); assay: Potency index, ratio of Nevirapine IC50 to test compound IC50 for inhibition of wild type HIV-1 Reverse transcriptase
[11] = Stability in human plasma assessed as parent compound remaining measured immediately; type: ADME, cell-free; conditions: read-out: Stability
[12] = Stability in human plasma assessed as parent compound remaining measured at 15 mins; type: ADME, cell-free; conditions: read-out: Stability
[13] = Stability in human plasma assessed as parent compound remaining measured at 30 mins; type: ADME, cell-free; conditions: read-out: Stability
[14] = Stability in human plasma assessed as parent compound remaining measured at 60 mins; type: ADME, cell-free; conditions: read-out: Stability
[15] = Stability in human plasma assessed as parent compound remaining measured at 120 mins; type: ADME, cell-free; conditions: read-out: Stability
[16] = Stability in human plasma assessed as parent compound remaining measured at 300 mins; type: ADME, cell-free; conditions: read-out: Stability
[17] = Stability in human plasma assessed as half life; type: ADME, cell-free
[18] = Metabolic stability in human microsomes assessed as intrinsic clearance; type: ADME, Microsome; conditions: read-out: CLH
In short: (§1)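 Incubation with human liver microsomes; half-life obtained from depletion fit (R² reported), intrinsic clearance expressed per mg microsomal protein (μL/min/mg) and scaled to liver (mL/min/kg).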

[19] = Metabolic stability in human liver microsomes assessed as half life; type: ADME, Microsome; in short: as §1

Compound | EC50 [1] [nM] | CC50 [2] [nM] | selectivity ratio [3] | EC50 [4] [nM] | EC50 [5] [nM] | EC50 [6] [nM] | EC50 [7] [nM] | IC50 [8] [nM] | EC50 [9] [nM] | Ratio IC50 [10] | remaining at 0 min [11] [%] | remaining at 0.25 h [12] [%] | remaining at 0.5 h [13] [%] | remaining at 1 h [14] [%] | remaining at 2 h [15] [%] | remaining at 5 h [16] [%] | half-life [17] [h] | microsomal CLint [18] [µL/min/mg] | half-life [19] [h]
C/N=C(/c1ccnc(Nc2ccc(C#N)cc2)n1)c1ccc(-c2ccc(C#N)cc2)cc1OC | 8 | 16000 | 1960 | 293 | 169 | 293 | 83 | 61 | 4460 |  |  |  |  |  |  |  |  |  | 
C/N=C(/c1ccnc(Nc2ccc(C#N)cc2)n1)c1ccc(-c2ccc(C#N)cc2)cc1C | 12 | > 47000 | > 3940 | 1540 | 373 | 420 | 82 | 58 | > 46700 |  |  |  |  |  |  |  |  |  | 
CNC(c1ccnc(Nc2ccc(C#N)cc2)n1)c1ccc(-c2ccc(C#N)cc2)cc1C(F)(F)F (configuration not stated) | 39 | 15000 | 363 | 2440 | 1340 | 1180 | 184 | 495 | 7510 | 1.5 |  |  |  |  |  |  |  |  | 
C/N=C(/c1ccnc(Nc2ccc(C#N)cc2)n1)c1ccc(-c2ccc(C#N)cc2)cc1OC(F)(F)F | 13 | > 251000 | > 19100 | 301 | 281 | 361 | 122 | 221 | 20100 |  |  |  |  |  |  |  |  |  | 
N#Cc1ccc(Nc2nccc(/C(=N/N)c3ccc(-c4ccc(C#N)cc4)cc3C(F)(F)F)n2)cc1 | 31 | 68000 | 2170 | 58 | 106 | 134 | 68 | 58 | 1140 |  |  |  |  |  |  |  |  |  | 
C/N=C(/c1ccnc(Nc2ccc(C#N)cc2)n1)c1ccc(-c2ccc(C#N)cc2)cc1C(F)(F)F | 35 | 119000 | 3280 | 352 | 415 | 435 | 290 | 180 | 3030 |  |  |  |  |  |  |  |  |  | 
N#Cc1ccc(Nc2nccc(/C(=N/N)c3ccc(-c4ccc(C#N)cc4)cc3F)n2)cc1 | 7 | > 46000 | > 6210 | 69 | 125 | 210 | 194 | 20 | > 46100 |  |  |  |  |  |  |  |  |  | 
CNC(c1ccnc(Nc2ccc(C#N)cc2)n1)c1ccc(-c2ccc(C#N)cc2)cc1F (configuration not stated) | 64 | 13000 | 196 | ≥ 11000 | 10500 | 1910 | 368 | 783 | > 12700 | 0.96 |  |  |  |  |  |  |  |  | 
N#Cc1ccc(Nc2nccc(/C(=N/N)c3ccc(-c4ccc(C#N)cc4)cc3Cl)n2)cc1 | 6 | 212000 | 33300 | 22 | 49 | 67 | 76 | 36 | 778 |  |  |  |  |  |  |  |  |  | 
CNC(c1ccnc(Nc2ccc(C#N)cc2)n1)c1ccc(-c2ccc(C#N)cc2)cc1OC(F)(F)F (configuration not stated) | 56 | 18000 | 313 | 1940 | 1460 | 2220 | 320 | 2000 | ≥ 7210 | 0.38 |  |  |  |  |  |  |  |  | 
Cc1cc(/C=C/C#N)cc(C)c1Nc1ccnc(Nc2ccc(C#N)cc2)n1 [RILPIVIRINE] |  |  |  |  |  |  |  |  |  |  | 100 | 102 | 99.4 | 99.3 | 95.3 | 97.4 | > 5 | 108 | 
Cc1cc(-c2ccc(C#N)cc2)ccc1/C(=N\N)c1ccnc(Nc2ccc(C#N)cc2)n1 | 7 | > 291000 | > 45000 | 16 | 17 | 47 | 13 | 23 | 442 |  |  |  |  |  |  |  |  |  | 
C/N=C(/c1ccnc(Nc2ccc(C#N)cc2)n1)c1ccc(-c2ccc(C#N)cc2)cc1Cl | 6 | > 45000 | > 7140 | 149 | 129 | 192 | 51 | 69 | 3810 |  |  |  |  |  |  |  |  |  | 
CNC(c1ccnc(Nc2ccc(C#N)cc2)n1)c1ccc(-c2ccc(C#N)cc2)cc1OC (configuration not stated) | 36 | 13000 | 354 | 2330 | 941 | 1300 | 224 | 963 | 7320 | 0.78 |  |  |  |  |  |  |  |  | 
CNC(c1ccnc(Nc2ccc(C#N)cc2)n1)c1ccc(-c2ccc(C#N)cc2)cc1C (configuration not stated) | 33 | 12000 | 367 | 2440 | 743 | 1090 | 279 | 153 | 9200 |  |  |  |  |  |  |  |  |  | 
Cc1cc(C#N)cc(C)c1Oc1nc(Nc2ccc(C#N)cc2)nc(N)c1Br [ETRAVIRINE] |  | > 4600 |  |  |  |  |  |  | 20 |  | 100 | 102 | 95.4 | 97 | 92.1 | 78.5 | > 5 | 21.1 | 1.09
N#Cc1ccc(Nc2nccc(/C(=N/N)c3c(F)cc(-c4ccc(C#N)cc4)cc3F)n2)cc1 | 9 | 23000 | 2480 | 16 | 44 | 64 | 38 | 31 | > 23100 |  |  |  |  |  |  |  |  |  | 
N#Cc1ccc(Nc2nccc(/C(=N/N)c3ccc(-c4ccc(C#N)cc4)cc3OC(F)(F)F)n2)cc1 | 40 | 171000 | 4310 | 180 | 182 | 260 | 340 | 72 | 1480 |  |  |  |  |  |  |  |  |  | 

— ChEMBL document CHEMBL6153064, “Structure-based discovery of novel diarylpyrimidines as potent and selective Non-Nucleoside reverse transcriptase inhibitors: From CH(CN)-Biphenyl-Diarylpyrimidines to CNNH2-Biphenyl-Diarylpyrimidines” (Eur J Med Chem, 2025)
